Screening data (PubChem BioAssay)
UPR XBP1 act = activators of adaptive XBP1 UPR arm, primary screen, cell-based, CHO-XBP1 luciferase reporter, luminescence, uHTS | hit rate 0.33% among 330,000 | activation, % at 20 µM | IRE1-XBP1 UPR activation; percent of tunicamycin response, DMSO as zero;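 active = versus positive control, 20 µM dose yields 30% or more activation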;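 note: 100% = tunicamycin at 10 µg/mL and 0% = DMSO only wells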
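Material: CHO-XBP1 cells stably carrying IRE1-XBP1-driven luciferase reporter / Amount: 1000 cells per well / Compound: 20 µM, 1% DMSO / Times: 6 h treatment, 37 °C / Detection: luciferase luminescence / Measure: % activation of reporter signal versus tunicamycin and DMSO controls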
GRIN3A LBD mod = binders of NR3A ligand-binding domain, primary screen, biophysical, differential scanning fluorimetry, uHTS | Glutamate receptor ionotropic, NMDA 3A (GRIN3A) ligand-binding domain | NR3A LBD differential scanning fluorimetry, Tm shift; 0% = protein alone, 100% = glycine-bound protein | Tm shift relative to glycine control, % at 25 µM | hit rate 2.5% among 340,000;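 active = melting temperature shift of at least 10% of the positive control shift, at one fixed dose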
MPTP block = mitochondrial permeability transition pore inhibitors, primary screen, biochemical, isolated mouse mitochondria, absorbance; Ca2+ swelling absorbance, 30 min; hit rate 1.4% among 360,000; inhibition, % at 10 µM;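 active = inhibition of 50% or more, scaled per plate between neutral and stimulator controls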;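 note: 0% = DMSO wells given calcium and 100% = 1 mM EGTA wells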
CHOP inh = inhibitors of CHOP promoter induction, primary screen, cell-based, unfolded protein response, luciferase reporter; CHO-K1 CHOP-promoter luciferase, tunicamycin-induced, 15-18 h; inhibition, % at 10 µM; hit rate 3.8% among 220,000; AID 2732, 2010;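 active = compounds that reduced the stress-induced luciferase reporter signal by more than about 70% of percent inhibition, limit read from the data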;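 note: 0% = tunicamycin plus vehicle and 100% = wells without tunicamycin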
CHOP UPR activ = activators of apoptotic CHOP UPR arm, primary screen, cell-based, CHO-CHOP luciferase reporter, luminescence, uHTS; hit rate 0.34% among 330,000; UPR activation; percent of tunicamycin response over DMSO baseline; activation, % at 10 µM;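 active = at 10 µM dose, activation of 40% or more, normalized to positive control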;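 note: 100% = tunicamycin at 10 µg/mL and 0% = DMSO alone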
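measured by = luciferase luminescence | assay system = CHO-CHOP cells, stable luciferase reporter of PERK-eIF2a-CHOP signalling | amount = 500 reporter cells seeded per well | timing = 6 h compound exposure at 37 °C after overnight seeding | controls = positive tunicamycin 10 µg/mL, negative DMSO alone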
aDG glyco up = activators of alpha-DG glycosylation, primary screen, uHTS, Pro5-aDG cells, AlphaScreen | hit rate 0.22% among 360,000 | alpha-DG glycosylation AlphaScreen (IIH6); 0% Pro5, 100% B10-LARGE cell signal | activation, % at 10 µM;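 active = activation of at least 8% versus controls, or a plate z-score of at least 8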;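 note: Pro5 are CHO cells carrying HIG-tagged alpha-DG that lacks glycosylation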
CHOP confirm = retest of CHOP induction inhibitors, confirmation, cell-based. inhibition, % at 10 µM. hit rate 45% among 2,100. CHO-CHOP promoter luciferase reporter, tunicamycin-induced, luminescence. shares compounds with CHOP inh;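 active = mean of three repeat readings of reporter signal inhibition above a set limit, cut at about 70% in these data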;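 note: 0% = tunicamycin plus vehicle and 100% = wells lacking tunicamycin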
XBP1 UPR conf = IRE1-XBP1 UPR arm activators, confirmation, cell-based, CHO-XBP1 luciferase reporter, luminescence, single concentration; shares compounds with UPR XBP1 act; activation, % at 20 µM; hit rate 63% among 1,000; AID 485299, 2010;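 active = reporter signal at least 30% of the positive control's activation in two or more of four replicate wells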;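 note: plate controls were DMSO negative control for no effect and tunicamycin 10 µg/mL positive control for full effect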
Rh123 counter = fluorescence retest of MPTP screen hits in isolated mitochondria, single concentration; hit rate 78% among 5,000; membrane potential, Rhodamine 123 fluorescence; inhibition, % at 10 µM; shares compounds with MPTP block; in the data active = inhibition above about 22%;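 note: 0% = DMSO vehicle and 100% = positive control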
Active calls of the source: *; nt = no result shown. An excerpt weighted towards active compounds, which were near 5.6% of everything screened.

SMILES	UPR XBP1 act	GRIN3A LBD mod	MPTP block	CHOP inh	CHOP UPR activ	aDG glyco up	CHOP confirm	Rh123 counter	others
FC(F)(F)c1ccc(-c2nc3ccccc3s2)cc1	nt	nt	2	nt	nt	0	nt	nt
Cc1ccc2[nH]c(=O)c(CN(CCCN(C)C)C(=O)Nc3ccc(Cl)cc3)cc2c1	-1	0	0	1	0	0	nt	nt
Cc1c(CN2CCC(CO)(CC3CCCCO3)CC2)cnn1C (stereo not given)	-2	-1	0	-2	1	-1	nt	nt
O=C(Nc1ccccc1)Nc1nc(-c2ccc(F)cc2)cs1	3	6	92*	106*	2	0	8	86*
CC(C)C[C@H](NC(=O)OC(C)(C)C)c1nnc(SCC(=O)Nc2ccc(Br)cc2)o1	-1	-1	66*	100*	-2	0	132*	70*
COC(=O)c1sccc1NC(=O)Nc1cccc(OC)c1	1	-1	2	nt	6	0	nt	nt
Cc1ccc(/C=C/c2onc(C)c2S(=O)(=O)N2CCC(C(=O)NC(C)(C)C)CC2)cc1	-1	-9	1	nt	1	0	nt	nt
CCC(C)c1ccc(O)c(NC(=O)c2cncc(Br)c2)c1 (stereo not given)	1	-25	77*	111*	1	0	82*	64*
Clc1ccc2c(N/N=C/c3cccc(Br)c3)ccnc2c1	nt	15*	62*	105*	nt	0	32	94*
N=c1n(CC(=O)c2ccc([N+](=O)[O-])cc2)c2ccccc2n1Cc1ccc(Cl)cc1	165*	-7	88*	105*	35	2	122*	-11	XBP1 UPR conf=59*
O=C(Cn1c2ccc(F)cc2c2nc3n(c(=O)c21)CCS3)Nc1ccc(Cl)cc1F	82*	-2	-2	96*	-1	0	19	nt	XBP1 UPR conf=34*
Cc1cc(C)n(-c2nc(N(c3ccccc3)c3ccccc3)nc(-n3nc(C)cc3C)n2)n1	-5	34*	80*	109*	-7	0	140*	2
CCC(CO)Oc1cc(NCc2ccc(C(F)(F)F)cc2)c2ncn(C(C)C)c2c1 (stereo not given)	-1	-4	-2	nt	0	0	nt	nt
CCOC(=O)c1sc(NC(=O)Nc2ccc(Cl)cc2)cc1C	4	27*	116*	108*	14	0	30	47*
CC(=O)Nc1nc(-c2ccc3ccccc3c2)cs1	1	0	0	nt	3	0	nt	nt
CCN=c1scc(-c2ccco2)n1/N=C/c1ccc(OC)c(O)c1	5	-2	0	23	5	0	nt	nt
O=C(Nc1nccs1)[C@@H]1CC=C[C@@H]2CCN(Cc3ccccc3)C(=O)[C@@H]21	0	-3	-1	nt	1	0	nt	nt
CCCc1ccc(Oc2cn[nH]c2-c2ccc(O)cc2O)cc1	3	28*	64*	108*	-1	3	120*	39*
S=C(Nc1ccccc1)Nc1ccc(OCc2ccc(Cl)cc2Cl)cc1	-9	14*	85*	108*	-11	0	115*	89*
CCNC(=O)c1c(NC(=O)c2cc(-c3cc(C)ccc3O)n[nH]2)sc2c1CCCC2	42*	-2	8	101*	8	0	106*	nt	XBP1 UPR conf=75*
CCCCCCSc1ccc([C@@H]2[C@H]3C(=O)N(CC)C(=O)[C@H]3[C@]3(C(=O)OC)CCCN23)cc1	-2	-2	0	nt	-1	0	nt	nt
